Sampled rows, rich in hits. Any-hit rate of the full collection: about 3%.
MEKK2 WT-MEK5: modulators of MEK5 binding to wildtype MEKK2, primary screen, biochemical, multiplex bead flow cytometry, Alexa488-MEK5. Mitogen-activated protein kinase kinase kinase 2 (Homo sapiens), Q9Y2U5. Alexa488-MEK5 binding to MEKK2 WT; actives lie on both sides. binding response (% of control), % at 10 µM. 1.1% of 290,000 active; in the data active = binding response below about 67% or above about 130%
MEKK2 mut-MEK5: MEK5 binding signal on mutant MEKK2 PB1, primary screen, biochemical, multiplex bead flow cytometry, Alexa488-MEK5. Alexa488-MEK5 binding to MEKK2 mutant. percent response, % at 10 µM. 0.35% of 290,000 active; in the data active = percent response above about 24%, passing the limit was not always enough
Apaf1 inhib: inhibitors of human Apaf-1 apoptosome, primary screen, biochemical, DEVD-Rh110 fluorescence, uHTS | Apoptotic protease-activating factor 1 (Homo sapiens), O14727 | reconstituted apoptosome caspase-3 activity | inhibition, % at 20 µM | 0.71% of 330,000 active | AID 489030, 2010; active = inhibition of at least 40% at 20 µM;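 note: plate controls were DMSO wells for no effect and DEVD-CHO caspase inhibitor wells for full effect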
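Material: cell-free apoptosome with Apaf-1, procaspase-3 and caspase-9; Buffer or medium: Hepes pH 7.5 with detergent and BSA; Reagent: cytochrome c trigger plus (Z-DEVD)2-Rh110 caspase-3 substrate; Times: compound with Apaf-1, dATP, procaspase-3 30 min, then 50 min reaction, room temperature; Technique: Rh110 fluorescence intensity.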
UBC13 polyUb: UBC13 polyubiquitin chain formation inhibitors, primary screen, biochemical, TR-FRET, uHTS | inhibition, % at 20 µM | 0.47% of 330,000 active | AID 485273, 2010; in the data active = inhibition above about 45%, passing the limit was not always enough
UCH37 DUB inh: inhibitors of human UCH37 deubiquitinase, primary screen, biochemical, Ub-AMC cleavage, fluorescence; purified proteasome/UCH37; Ubiquitin carboxyl-terminal hydrolase isozyme L5 (Homo sapiens), Q9Y5K5; 0.33% of 330,000 active; inhibition, % (concentration not given with the values);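 active = mean inhibition over replicate wells above about 20%, limit read from the data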;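 note: 0% = compound-free wells with enzyme and 100% = wells lacking proteasome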
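Material: Human UCH37 enzyme supplied as purified proteasome complex | Schedule: 30 min compound-proteasome preincubation then 25 min substrate reaction, room temperature | Detection: AMC fluorescence from Ub-AMC cleavage, excitation 355 nm, emission 460 nm | Benchmarks: Wells without proteasome as full block, compound-free enzyme plus substrate as uninhibited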
MEKK3 PB1 HTS: modulators of MEKK3-MEK5 PB1 binding, primary screen, biochemical, wildtype MEKK3, multiplex bead flow cytometry, Alexa488-MEK5. Mitogen-activated protein kinase kinase kinase 3 (Homo sapiens), Q99759. binding response (% of control), % at 10 µM. bead-based flow cytometry, Alexa488-MEK5 binding to MEKK3; actives lie on both sides; 0 = blocked by unlabeled MEK5, 100 = vehicle. 1.4% of 290,000 active;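 active = binding response more than 3 SD above or below the average of its plate-row segment, actives on both sides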;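 note: Alexa488 bead fluorescence after subtracting the streptavidin-only scavenger bead signal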
MEKK2wt confirm: modulators of MEK5 binding to wildtype MEKK2, confirmation, biochemical, single concentration, multiplex bead flow cytometry; shares compounds with MEKK3 PB1 HTS; Alexa488-MEK5 binding to MEKK2 WT; actives lie on both sides; binding response (% of control), % at 10 µM; 2.4% of 5,900 active; in the data active = binding response below about 16% or above about 210%; inactive = in between
MEKK2mut confirm: mutant MEKK2 PB1-MEK5 binding signal retest – biochemical, single concentration, multiplex bead flow cytometry, confirmation. shares compounds with MEKK3 PB1 HTS. Alexa488-MEK5 binding to MEKK2 mutant. percent response, % at 10 µM. 2% of 5,900 active. AID 1893, 2009; in the data active = percent response mostly above about 71%, no sharp cut-off; inactive = mostly below about 38%;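 note: higher means compound restores mutant binding toward wildtype level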
MEKK3-MEK5 inh: MEKK3 wild-type PB1 binding to MEK5, inhibitors, confirmation, biochemical, bead multiplex flow cytometry, single concentration, wildtype; 1.8% of 5,900 active; shares compounds with MEKK3 PB1 HTS; binding response (% of control), % at 10 µM; Alexa488-MEK5 binding to MEKK3; active compounds read low; AID 1894, 2009;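 active = binding response below 72% of control, or above a set upper limit, though filed actives all read lower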;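 note: 100% = DMSO only wells and 0% = binding blocked by excess unlabeled MEK5; lower values mean stronger disruption of MEK5 binding to MEKK3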
* = called active by the depositor; / = no result given; [ ] = dose if it differs, or a comment.

SMILES	MEKK2 WT-MEK5	MEKK2 mut-MEK5	Apaf1 inhib	UBC13 polyUb	UCH37 DUB inh	MEKK3 PB1 HTS	MEKK2wt confirm	MEKK2mut confirm	MEKK3-MEK5 inh
Cc1ccc2nc(Cl)c(C3CC(c4ccco4)=NN3S(C)(=O)=O)cc2c1 (stereo not given)	84	-31	10	-1	-2	72*[inhibitor]	104	-3	105
Nc1nnc(SCC(=O)N2CCN(c3ccccc3)CC2)n1-c1ccccc1	108	5	-3	-12	1	117	/	/	/
C[C@@H]1C(c2ccccc2)=NN(c2ccccc2)[C@H]1C(=O)N1CCOC1=O	/	/	19	/	-31	/	/	/	/
CCOc1ccccc1OCCCC(=O)Nc1sccc1C(N)=O	111	1	1	7	6	151*	103	4	104
Cc1nnc(Sc2cc(C(=O)NCCCN(C)Cc3ccccc3)c3ccccc3n2)s1	120	2	-8	-3	-2	131*	116	13	101
COc1ccc(C(=O)/C=C/c2cn(CC(O)CN3CCN(C)CC3)c3ccccc23)cc1OC (stereo not given)	120	8	9	-2	1	98	/	/	/
CCc1ccccc1NC(=O)CN(C)Cc1c(O)ccc2ccccc12	94	-4	24	6	5	99	/	/	/
COC(=O)CCCC(=O)N1CCC(CCC(=O)NCc2ccc(F)cc2)CC1	107	4	-4	-1	5	105	/	/	/
CCOc1ccc(C(=O)Nc2ccccc2CC)cc1[N+](=O)[O-]	87	-2	7	2	4	50*[inhibitor]	94	-26	89
CCCCNC(=S)N(CCN(C)C)Cc1cc2cc3c(cc2[nH]c1=O)OCCO3	101	-5	9	5	-124	101	/	/	/
COC(=O)C1CCN(CCCOc2ccc(CN3CCN(c4ccc([N+](=O)[O-])cc4)CC3)cc2)CC1	141*	30	7	1	/	106	110	4	98
Cc1occc1-c1nnc(SCC(=O)c2ccc(Cl)cc2)n1CC1CCCO1 (stereo not given)	3.0*[inhibitor]	-26	-2	6	1	2.0*[inhibitor]	105	4	104
Cc1cc(C)cc(-c2nnc(SCC(=O)NCc3cccs3)o2)c1	-2.0*[inhibitor]	-20	-2	10	2	1.0*[inhibitor]	113	6	102
CCOC(=O)CCC(NC(=O)c1cncc(O)c1)C(=O)OCC (stereo not given)	99	-3	-3	13	-29	100	/	/	/
CC(C)Sc1nc2c(cnn2-c2ccc(F)cc2)c(=O)[nH]1	103	-1	5	-20	2	106	/	/	/
COc1cc(CCC(=O)Nc2ccc(Br)c(C(F)(F)F)c2)cc(OC)c1OC	112	0	15	17	2	151*	105	1	102
CC(C)c1ccc(NC(=S)N(C)CCc2ccccn2)cc1	103	0	-1	-1	1	101	/	/	/
COc1ccc(NC(=O)c2nc[nH]c2C(=O)N2CCC(C)CC2)cc1	101	-7	3	2	0	75*[inhibitor]	100	-1	101
O=C(O)CSc1nnc(COc2cccc3ccccc23)o1	101	1	-1	-8	1	103	/	/	/
CCCCNC(=O)c1ccc(SCC(=O)N(CC)CC)c([N+](=O)[O-])c1	96	-6	-2	8	4	104	/	/	/
COc1cccc(NC(=S)NCCN2CCOCC2)c1	116	1	4	-2	0	141*	105	9	106
Cc1cccc(OC(=O)c2ccc3nccnc3c2)c1	102	2	-6	-1	4	102	/	/	/
CCOC(=O)c1ccc(NC(=O)c2nn(CC)cc2Br)cc1	-4.0*[inhibitor]	-39	-17	0	1	0.0*[inhibitor]	101	-2	101
C=CCOc1ccc(-c2n[nH]c(=S)o2)cc1	112	0	-15	5	-2	131*	94	-2	98
CCCN(CCC)CC(O)Cn1cc(/C=C/C(=O)c2ccccc2)c2ccccc21 (stereo not given)	154*	21	/	/	-1	88	150	21	99
SMILES	MEKK2 WT-MEK5	MEKK2 mut-MEK5	Apaf1 inhib	UBC13 polyUb	UCH37 DUB inh	MEKK3 PB1 HTS	MEKK2wt confirm	MEKK2mut confirm	MEKK3-MEK5 inh
Cc1cc(C)c(S(=O)(=O)/N=C2/C=C(Sc3ncn[nH]3)C(=O)c3ccccc32)cc1C	97	0	/	/	/	99	/	/	/
NC(=O)Cn1c(=O)n(-c2ccccc2)c(=O)c2oc3ccccc3c21	95	-6	-18	8	5	103	/	/	/
COc1ccc(CCN2C(=O)C(Oc3ccccc3C)C2c2ccc3c(c2)OCO3)cc1OC (stereo not given)	100	3	26	4	7	100	/	/	/
O=C(COC(=O)c1cccs1)Nc1cccc(S(=O)(=O)NC2=NCCCCC2)c1	95	-4	-10	4	1	98	/	/	/
CN(C)CCNC(=O)COc1ccc(C23CC4CC(CC(C4)C2)C3)cc1	151*	14	26	37	8	98	124	7	103
O=C(N1CCN(c2ccccc2F)CC1)C1(c2cccs2)CCOCC1	106	0	0	-9	0	134*	97	2	103
CSCCNC(=O)Nc1c(-c2c(Cl)cccc2Cl)noc1C	86	-26	-15	6	5	67*[inhibitor]	102	4	102
c1ccc(Cc2nc3ccccc3n2Cc2ccccc2)cc1	96	0	4	7	3	98	/	/	/
NNC(=O)[C@@H]1C[C@@H]1c1ccccc1	111	0	-3	1	-1	153*	84	-13	84
CC(=O)Nc1ccc(S(=O)(=O)N[C@@H](C)C(=O)OCc2ccc(Cl)cc2)cc1	107	0	7	9	-1	144*	107	0	102

Screening results: PubChem BioAssay, several laboratories
